{"data": "Results gathered from unrelated publications", "target": "Serine/threonine-protein kinase MRCK beta (CDC42BPB, Homo sapiens, UniProt Q9Y5S2)", "note": "Compare with care: the assays were run in different laboratories."}
{"SMILES": "CN(CCCC(F)(F)F)c1nccc(-c2cnn3ncccc23)n1", "read-out": "binding", "tested at": "1 µM", "remaining binding": "63%"}
{"SMILES": "O=C(c1ccc(Nc2ncc(Cl)c(-c3ccc(Cl)s3)n2)cc1)N1CCC(N2CCCC2)CC1", "read-out": "binding", "method": "competition with immobilised ligand", "tested at": "1 µM", "remaining binding": "92%"}
{"SMILES": "N[C@@H]1CCN(c2nccc(-c3cnn4ncccc34)n2)C1", "read-out": "binding", "tested at": "1 µM", "remaining binding": "100%"}
{"SMILES": "O=C(NCC1CCOCC1)c1n[nH]cc1NC(=O)c1c(F)cccc1F", "read-out": "binding", "method": "competition with immobilised ligand", "tested at": "1 µM", "remaining binding": "95%"}
{"SMILES": "COc1ccnn2ncc(-c3ccnc(N(C)C)n3)c12", "read-out": "binding", "tested at": "1 µM", "remaining binding": "100%"}
{"SMILES": "O=C(Nc1cccnn1)N1CC(C/C=C/c2cncc(Oc3ccc(C(F)(F)F)cn3)n2)C1", "read-out": "cell-free assay", "method": "competition with immobilised ligand", "tested at": "1 µM", "remaining binding": "100%"}
{"SMILES": "CC1CCCN1c1nccc(-c2cnn3ncccc23)n1 (centres unmarked)", "read-out": "binding", "tested at": "1 µM", "remaining binding": "97%"}
{"SMILES": "FC(F)(F)Oc1cccc(-c2cnc3ccc(-c4ccncc4)nn23)c1", "read-out": "cell-free assay", "method": "competition with immobilised ligand", "tested at": "5 µM", "remaining binding": "22%"}
{"SMILES": "c1cncc(-c2cccc(Nc3nccc(NC4CCCCC4)n3)c2)c1", "read-out": "binding", "method": "competition with immobilised ligand", "tested at": "10 µM", "remaining binding": "99%"}
{"SMILES": "Cc1cnc(Nc2ccc(C(=O)N3CCC(N4CCCC4)CC3)cc2)nc1-c1cc2ccccc2s1", "read-out": "binding", "method": "competition with immobilised ligand", "tested at": "1 µM", "remaining binding": "59%"}
{"SMILES": "Cc1cc(-n2nc(Cc3cc(F)cc(C(F)(F)F)c3)nc2C)ccc1C(N)=O", "read-out": "cell-free assay", "method": "competition with immobilised ligand", "tested at": "1 µM", "remaining binding": "100%"}
{"SMILES": "O=C(NCCCN1CCOCC1)c1ccc(Nc2ncc(Cl)c(-c3ccc(Cl)s3)n2)cc1", "read-out": "binding", "method": "competition with immobilised ligand", "tested at": "1 µM", "remaining binding": "100%"}
{"SMILES": "O=C(O)c1cc(-c2ccc(C3CCNCC3)cc2)c2ccc(-c3ccc(C(F)(F)F)cc3)cc2c1", "read-out": "cell-free assay", "method": "competition with immobilised ligand", "tested at": "1 µM", "remaining binding": "100%"}
{"SMILES": "CNC(=O)[C@@H]1CC[C@@H](n2c(-c3ccc4cnccc4c3)nc3ccc(C(=O)NCc4cccc(C(N)=O)c4)cc32)C1", "read-out": "binding", "method": "competition with immobilised ligand", "tested at": "1 µM", "remaining binding": "100%"}
{"SMILES": "Cc1nc(C2CCN(C(=O)c3ccc(OC(F)(F)F)cc3N)CC2)c2ncc(N3CCN(C)CC3)cc2n1", "read-out": "cell-free assay", "method": "competition with immobilised ligand", "tested at": "1 µM", "remaining binding": "100%"}
{"SMILES": "COc1ncc2cc3ccccc3nc2c1C#N", "read-out": "cell-free assay", "method": "competition with immobilised ligand", "tested at": "5 µM", "remaining binding": "100%"}
{"SMILES": "Nc1c(C(=O)NCc2ccc(C(=O)NCCCC3CCCCC3)cc2)cnn1-c1ccccc1", "read-out": "cell-free assay", "method": "competition with immobilised ligand", "tested at": "0.1 µM", "remaining binding": "100%"}
{"SMILES": "C[C@H]1CCN(c2nccc(-c3cnn4ncccc34)n2)C1", "read-out": "binding", "tested at": "1 µM", "remaining binding": "100%"}
{"SMILES": "COCCOc1nc(-c2ccc(Cl)nc2)nc2c1CN(C(=O)c1ncn3ccccc13)CC2", "read-out": "cell-free assay", "method": "competition with immobilised ligand", "tested at": "0.1 µM", "remaining binding": "100%"}
{"SMILES": "CN(C)c1ncc(F)c(-c2cnn3ncccc23)n1", "read-out": "binding", "tested at": "1 µM", "remaining binding": "100%"}
